According to ChEMBL document CHEMBL1782008, “Paraminabeolides A-F, cytotoxic and anti-inflammatory marine withanolides from the soft coral Paraminabea acronocephala” (J Nat Prod, 2011):

Experiments:
[1] = Cytotoxicity against human Hep3B cells by MTT assay; assay type: functional, cell-based, Hep 3B2
RAW264.7 [2] = assay: Antiinflammatory activity in mouse RAW264.7 cells assessed as residual LPS-induced iNOS protein level at 10 uM by Western blotting analysis
RAW264.7 [3] = assay: Antiinflammatory activity in mouse RAW264.7 cells assessed as inhibition of LPS-induced COX2 protein expression at 10 uM by Western blotting analysis; assay type: functional
Method in brief: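 RAW264.7 macrophages (ATCC) stimulated with LPS and treated at 10 μM. iNOS and COX-2 protein levels were quantified by immunoblot and expressed as % of LPS-only control cells (100%). Means ± SEM, n = 6.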

MCF7 = assay: Cytotoxicity against human MCF7 cells by MTT assay; assay type: functional, cell-based
HepG2 = assay: Cytotoxicity against human HepG2 cells by MTT assay; assay type: functional, cell-based
MDA-MB-231 = assay: Cytotoxicity against human MDA-MB-231 cells by MTT assay; assay type: functional, cell-based
[4] = system: beta-actin protein expression; assay: Toxicity in mouse RAW264.7 cells assessed as inhibition of beta-actin protein expression at 10 uM by Western blotting analysis; values are per cent of control

Structure (SMILES) | residual iNOS protein level at 10 µM (RAW264.7 [2]) [%] | COX-2 expression (% of LPS control) at 10 µM (RAW264.7 [3]) [%] | also measured
COc1cccc2c1C(=O)c1c(O)c3c(c(O)c1C2=O)C[C@@](O)(C(=O)CO)C[C@@H]3O[C@H]1C[C@H](N)[C@H](O)[C@H](C)O1 [DOXORUBICIN] |  |  | IC50 [1]: 0.7 µM
CC(=O)OC[C@]12CC[C@H]3[C@@H](CCC4=CC(=O)C=C[C@@]43C)[C@@H]1CC[C@@H]2[C@H](C)[C@H](O)[C@@H]1OC(=O)[C@H](C)[C@H]1C [PARAMINABEOLIDE C] | 37.9 |  | 
C[C@@H]([C@H]1CC[C@H]2[C@@H]3CCC4=CC(=O)C=C[C@]4(C)[C@H]3CC[C@]12C)[C@H]1CC[C@H](C)C(=O)O1 [MINABEOLIDE 4] | 23.2 | 22.4 | 
CC1=C(C)C(=O)O[C@@H]([C@@H](C)[C@H]2CC[C@H]3[C@@H]4CCC5=CC(=O)C=C[C@]5(C)[C@H]4CC[C@]23C)C1 [MINABEOLIDE 1] | 9.6 | 18.3 | IC50 (MCF7): 18.7 µM; IC50 (HepG2): 5.2 µM
CC(=O)OC[C@]12CC[C@H]3[C@@H](CCC4=CC(=O)C=C[C@@]43C)[C@@H]1CC[C@@H]2[C@H](C)[C@H]1CC[C@H](C)C(=O)O1 [MINABEOLIDE 5] | 6.3 | 31.3 | 
CC(=O)OC[C@]12CC[C@H]3[C@@H](CCC4=CC(=O)C=C[C@@]43C)[C@@H]1CC[C@@H]2[C@H](C)[C@H]1CC(C)=C(C)C(=O)O1 [MINABEOLIDE 2] | 45.7 | 51.2 | 
CC(=O)OC[C@]12CC[C@H]3[C@@H](CCC4=CC(=O)C=C[C@@]43C)[C@@H]1CC[C@@H]2[C@H](C)[C@H]1C[C@H](C)[C@H](C)C(=O)O1 [PARAMINABEOLIDE B] | 7.3 |  | IC50 (MDA-MB-231): 19.3 µM; IC50 (MCF7): 14.9 µM
C[C@H]([C@H](O)[C@@H]1OC(=O)[C@H](C)[C@@H]1C)[C@H]1CC[C@H]2[C@@H]3CCC4=CC(=O)C=C[C@]4(C)[C@H]3CC[C@]12C [PARAMINABEOLIDE D] | 43.3 |  | 
CC1=C(C)C(=O)O[C@@H]([C@@H](C)[C@H]2CC[C@H]3[C@@H]4CCC5=CC(=O)C=C[C@]5(C)[C@H]4CC[C@]23C=O)C1 [PARAMINABEOLIDE A] | 11 |  | residual activity at 10 µM [4]: 66.5%; IC50 (HepG2): 8 µM
